Screening results: PubChem, The Scripps Research Institute Molecular Screening Center
TAAR1 antag = antagonists of human TAAR1; inhibition, % at 3 µM; AID 624466; 1.5% of 360,000 active; CHO RD-HGA16 TAAR1, Fluo-8 calcium fluorescence, antagonist;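 active = inhibition above a per-plate cutoff, the mean inhibition of test compounds on that plate plus 3 SD, cut at about 49% in these data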;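 also: 0% = DMSO plus EC80 beta-PEA response and 100% = DMSO alone without agonist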
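Test system – hTAAR1-expressing CHO RD-HGA16 cells, Gα16-coupled · Also added – β-PEA at EC80 concentration, post-compound challenge · Compound – 3 µM, single point · Incubation – dye loading 75 min at 37 °C, then 30 min room temperature · Measured by – Fluo-8 intracellular calcium dye fluorescence, real-time kinetic reads · Benchmarks – vehicle and agonist controls · Replicates – singlicate, one well per test compound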
TAAR1 ag = agonists of human TAAR1 | AID 624467 | activation, % at 3 µM | 0.99% of 360,000 active | CHO RD-HGA16 TAAR1, Fluo-8 calcium fluorescence; vehicle wells 0%, saturating PEA agonist 100%;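 active = activation above the mean activation of all test compounds in the run plus 3 SD, cut at about 38% in these data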
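Signal – calcium-sensitive Fluo-8 signal, excitation 470-495, emission 515-575 nm · System – RD-HGA16 (CHO) cells co-expressing Gα16 and hTAAR1 · Incubation – 17-24 h seeding, 75 min 37 °C dye, 30 min RT · Compound dosing – 3 µM single concentration · Repeats – no replicates (n 1)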
OX1R antag-1 = blocks the human orexin 1 receptor; O43613; CHO/OX1R cells, Fluo-8 calcium fluorescence, orexin A; inhibition, % at 5 µM; 0.43% of 330,000 active;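 active = inhibition above its plate's threshold, mean inhibition of all tested compounds on the plate plus 3 SD, cut at about 37% in these data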;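 also: 0% = orexin A challenge wells and 100% = SB-334867-A antagonist wells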
Target sequence (O43613 whole entry, looked up): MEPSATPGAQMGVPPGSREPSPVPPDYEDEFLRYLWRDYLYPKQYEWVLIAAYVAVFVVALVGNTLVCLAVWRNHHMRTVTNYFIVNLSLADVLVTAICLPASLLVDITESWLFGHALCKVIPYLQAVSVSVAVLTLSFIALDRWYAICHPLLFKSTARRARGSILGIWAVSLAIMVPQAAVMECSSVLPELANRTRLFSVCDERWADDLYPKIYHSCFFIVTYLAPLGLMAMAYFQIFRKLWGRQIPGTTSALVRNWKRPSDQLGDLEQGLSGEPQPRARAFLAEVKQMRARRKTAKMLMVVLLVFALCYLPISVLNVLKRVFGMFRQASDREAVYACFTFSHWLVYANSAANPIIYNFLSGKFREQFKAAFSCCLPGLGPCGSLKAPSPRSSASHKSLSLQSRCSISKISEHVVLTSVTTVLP
OX1R antag-2 = OX1R (human) antagonism | O43613 | OX1R-expressing cells, FRET antagonist read-out | inhibition, % at 6.6 µM | 1.8% of 330,000 active | AID 485270; in the data active = inhibition mostly above about 38%, no sharp cut-off; inactive = mostly below about 40%;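 also: 0% = agonist challenge alone and 100% = reference antagonist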
CHO parental Ca = counter-screen for OX1R antagonists: effect in parental CHO cells; parental CHO-K1, ATP-induced calcium, Fluo-8 fluorescence; inhibition, % at 5.6 µM; 0.63% of 330,000 active;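 active = inhibition above that plate's mean sample inhibition plus 3 SD, cut at about 26% in these data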;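 also: 0% = ATP-challenged DMSO wells and 100% = DMSO wells without ATP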
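Assay system – parental CHO cells · Reagent – ATP stimulus · Detection – intracellular calcium via Fluo-8 no-wash fluorescent dye · Evaluation – percent inhibition of ATP-evoked calcium rise, normalized to controls · Controls – ATP wells versus no-ATP DMSO wells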
GPR7 antag = antagonists of human GPR7 (neuropeptides B/W receptor 1). inhibition, % at 4.4 µM. GPR7-expressing cells, fluorescence antagonist assay. P48145. AID 1861. 1.1% of 290,000 active; in the data active = inhibition above about 16%, passing the limit was not always enough;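 also: cells stimulated with the agonist NPW; 0% = agonist with vehicle and 100% = vehicle without agonist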
An asterisk follows results filed as active. This is a sample that favours compounds with a hit; in the whole collection about 4.5% have one here.

COc1ccc(N(CC(=O)NCc2ccccc2OC)S(=O)(=O)c2ccccc2)cc1 was read as TAAR1 antag 10.7, TAAR1 ag -1.2, OX1R antag-1 -12.5, OX1R antag-2 29.9, CHO parental Ca -13.9 and GPR7 antag -2.5.
CCN(CC)c1ccc(/C=C(\C#N)C(N)=O)cc1 was read as TAAR1 antag 11.1, TAAR1 ag 4.5 and GPR7 antag -8.6.
For Cc1ccc2nc3c(cc(C(=O)NCC4CCCO4)c(=N)n3C3CCCC3)c(=O)n2c1 (centres undefined) the results were TAAR1 antag 2.2, TAAR1 ag -3.9, OX1R antag-1 -20.7, OX1R antag-2 57.9*, CHO parental Ca -13.5 and GPR7 antag -7.0.
c1cncc(-c2nc(NCC3CCCO3)c3ccccc3n2)c1 (centres undefined) was read as OX1R antag-1 -16.1, OX1R antag-2 30.5, CHO parental Ca -3.8 and GPR7 antag 5.0.
For CCCCOC(=O)C[N+](C)(C)CCOC1CC2CCC1(C)C2(C)C (centres undefined) the results were TAAR1 antag 2.2, TAAR1 ag 12.5, OX1R antag-1 -21.4, OX1R antag-2 7.8, CHO parental Ca -1.3 and GPR7 antag -1.7.
Screening Cc1cccn2c(=O)c3cc(C(=O)NCC4CCCO4)c(=N)n(C4CCCC4)c3nc12 (centres undefined) returned TAAR1 antag -11.8, TAAR1 ag 0.7, OX1R antag-1 -25.9, OX1R antag-2 59.2*, CHO parental Ca -2.2 and GPR7 antag -14.9.
O=C(c1ccc([N+](=O)[O-])cc1)N1CCN(C(=O)c2cccs2)CC1 was read as TAAR1 antag 7.4, TAAR1 ag 4.1, OX1R antag-1 -10.4, OX1R antag-2 49.7*, CHO parental Ca -5.1 and GPR7 antag -6.4.
Screening CCOc1ccc(S(=O)(=O)Nc2cccc(C(=O)N3CCN(c4ccccc4O)CC3)c2)cc1 returned TAAR1 antag 36.0, TAAR1 ag 11.0, OX1R antag-1 -11.2, OX1R antag-2 0.0 and CHO parental Ca -27.9.
Screening CC(C)Cn1c(N)c(C(=O)COC(=O)CC23CC4CC(CC(C4)C2)C3)c(=O)n(C)c1=O returned TAAR1 antag 40.6, TAAR1 ag 3.7, OX1R antag-1 71.1*, OX1R antag-2 58.2, CHO parental Ca 61.4* and GPR7 antag 20.9*.
Screening Cc1oc2c(c1C(=O)N1CCC(C)CC1)C(=O)c1ccccc1C2=O returned TAAR1 antag 7.8, TAAR1 ag 4.3, OX1R antag-1 -31.4, OX1R antag-2 66.7*, CHO parental Ca -21.1 and GPR7 antag -5.3.
For CC(=O)OC[C@H]1O[C@H](C#Cc2ccc(C(C)(C)C)cc2)C=C[C@H]1OC(=O)Nc1ccccc1 the results were TAAR1 antag 1.9 and TAAR1 ag -0.5.
Screening COc1cccc(NC(=O)COc2cccc(-n3cnnn3)c2)c1 returned TAAR1 antag 17.9, TAAR1 ag 5.2, OX1R antag-1 -4.2, OX1R antag-2 9.4, CHO parental Ca 8.8 and GPR7 antag 9.8.
For COc1cc(OC)c(C2C=CC(=O)CC2)c(OC)c1 (centres undefined) the results were TAAR1 antag -13.4 and TAAR1 ag 0.9.
For CS(=O)(=O)Nc1cccc(-c2cc(NC=O)c3ncc(-c4ccc(F)c(Cl)c4)n3c2)c1 the results were TAAR1 antag 11.0 and TAAR1 ag 13.1.
Screening Cc1ccc(-n2nnnc2SCC(=O)NC(C(=O)O)(c2ccccc2)c2ccccc2)cc1C returned TAAR1 antag 9.7, TAAR1 ag 0.9, OX1R antag-1 -13.0, OX1R antag-2 57.4*, CHO parental Ca -14.5 and GPR7 antag -3.6.
CCN(CC)c1ccc(/C=c2\sc3nc4ccccc4n3c2=O)c(O)c1 was read as TAAR1 antag 64.0*, TAAR1 ag 17.1 and GPR7 antag -11.8.
Screening Cc1cccc2cc(C#N)c(NCc3ccccc3)nc12 returned TAAR1 antag -10.6, TAAR1 ag 2.8, OX1R antag-1 -26.3, OX1R antag-2 21.6, CHO parental Ca -13.2 and GPR7 antag -13.7.
COc1ccc(N2CCN(C(=O)CSc3nnc(COc4cccc5cccnc45)o3)CC2)cc1 was read as TAAR1 antag 9.5, TAAR1 ag 3.4, OX1R antag-1 -27.3, OX1R antag-2 2.6, CHO parental Ca -19.1 and GPR7 antag -10.4.
Screening O=C1/C(=C\c2ccc(O)c(O)c2)SC(=S)N1Cc1ccccc1 returned TAAR1 antag -13.9, TAAR1 ag 38.4* and GPR7 antag 23.6.
Screening Cc1cc(N)n2ncc(-c3cccc(Br)c3)c2n1 returned TAAR1 antag -8.6, TAAR1 ag 2.3, OX1R antag-1 23.3, OX1R antag-2 42.6*, CHO parental Ca -5.1 and GPR7 antag -21.1.
COc1ccc(-c2ccc(C(=O)Nc3cccc(C(C)=O)c3)c3occc23)c(C)c1 was read as TAAR1 antag 39.9 and TAAR1 ag 0.2.
`COC(=O)c1cc2c(c3c4cc(C)ccc4n(S(=O)(=O)c4ccc(C)cc4)c13)C(=O)N(Cc1ccccc1OC)C2` gave TAAR1 antag -27.5 and TAAR1 ag -0.7.
Screening CN(C)c1nc(N(C)C)n(Cc2c(Cl)cccc2Cl)n1 returned TAAR1 antag 1.0, TAAR1 ag 4.7, OX1R antag-1 -12.9, OX1R antag-2 30.9, CHO parental Ca -11.1 and GPR7 antag -5.9.
`COc1ccc(NC(=O)CSc2nnc(NC(=O)C3CCC3)s2)c(OC)c1` gave TAAR1 antag -23.2, TAAR1 ag -2.5, OX1R antag-1 -18.4, OX1R antag-2 15.2, CHO parental Ca -10.2 and GPR7 antag -3.5.
Screening CCCCN(CCCC)CC(O)COc1ccccc1Br (centres undefined) returned TAAR1 antag -7.8, TAAR1 ag 3.2, OX1R antag-1 -30.4, OX1R antag-2 19.8, CHO parental Ca -19.8 and GPR7 antag 26.2*.
For COc1ccc(OC)c(C(=O)NC2CCSc3ccccc32)c1 (centres undefined) the results were TAAR1 antag 6.0, TAAR1 ag -2.9, OX1R antag-1 -21.3, OX1R antag-2 47.1*, CHO parental Ca -24.0 and GPR7 antag -0.9.
For CCOc1ccc(-c2nnc(SCC(=O)N3CCNC3=O)o2)cc1 the results were TAAR1 antag 5.9, TAAR1 ag 9.5, OX1R antag-1 -14.0, OX1R antag-2 1.6 and CHO parental Ca 10.4.
Screening O=C(Nc1nccs1)[C@@H]1CC=C[C@@H]2CCN(Cc3ccccc3)C(=O)[C@@H]21 returned TAAR1 antag 6.7, TAAR1 ag 13.7, OX1R antag-1 5.8, OX1R antag-2 68.2* and CHO parental Ca -17.2.
For COc1ccc(C2=Nn3c(nnc3-c3ccccc3F)SC2)cc1OC1CCCC1 the results were TAAR1 antag 65.9*, TAAR1 ag 3.2, OX1R antag-1 32.3, OX1R antag-2 23.4 and CHO parental Ca -11.8.
Screening Cc1ccc2cc(C)c3nnc(SCC(=O)c4cccs4)n3c2c1C returned TAAR1 antag 11.9, TAAR1 ag 4.2, OX1R antag-1 -9.7, OX1R antag-2 45.4*, CHO parental Ca -16.1 and GPR7 antag -9.1.
